Results: ChEMBL document CHEMBL1150295, “Synthesis and receptor binding properties of 2beta-alkynyl and 2beta-(1,2,3-triazol)substituted 3beta-(substituted phenyl)tropane derivatives” (Bioorg Med Chem, 2008)

Columns and labels:
[1] = molecular target: Sodium-dependent dopamine transporter (Homo sapiens, UniProt Q01959); experiment: Displacement of [3H]WIN-35428 from dopamine transporter
How it was run: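 Competitive radioligand binding at membrane dopamine transporter; 0.5 nM [3H]WIN35,428 final concentration. Mean ± standard error of three or four experiments, each in triplicate.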

[2] = molecular target: Sodium-dependent noradrenaline transporter (Homo sapiens, UniProt P23975); experiment: Displacement of [3H]nisoxetine from norepinephrine transporter
Sodium-dependent noradrenaline transporter, sequence (P23975 whole entry): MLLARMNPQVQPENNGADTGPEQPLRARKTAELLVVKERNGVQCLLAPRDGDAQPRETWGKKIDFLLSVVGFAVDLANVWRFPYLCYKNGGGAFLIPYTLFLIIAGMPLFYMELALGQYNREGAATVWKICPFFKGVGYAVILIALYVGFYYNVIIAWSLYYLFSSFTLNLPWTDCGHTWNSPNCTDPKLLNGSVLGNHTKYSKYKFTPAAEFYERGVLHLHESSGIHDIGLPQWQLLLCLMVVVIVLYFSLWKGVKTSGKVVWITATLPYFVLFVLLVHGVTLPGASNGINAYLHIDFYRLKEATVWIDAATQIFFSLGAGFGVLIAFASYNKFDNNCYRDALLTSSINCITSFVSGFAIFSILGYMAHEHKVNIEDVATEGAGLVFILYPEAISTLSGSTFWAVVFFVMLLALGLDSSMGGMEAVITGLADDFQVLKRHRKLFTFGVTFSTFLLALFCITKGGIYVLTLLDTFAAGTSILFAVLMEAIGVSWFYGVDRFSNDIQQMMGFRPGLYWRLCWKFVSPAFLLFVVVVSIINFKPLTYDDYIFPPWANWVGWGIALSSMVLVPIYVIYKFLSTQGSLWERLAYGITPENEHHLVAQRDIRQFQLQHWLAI

[3] = molecular target: Sodium-dependent serotonin transporter (Homo sapiens, UniProt P31645); experiment: Displacement of [3H]paroxetine from serotonin transporter
Sodium-dependent serotonin transporter, sequence (P31645 whole entry): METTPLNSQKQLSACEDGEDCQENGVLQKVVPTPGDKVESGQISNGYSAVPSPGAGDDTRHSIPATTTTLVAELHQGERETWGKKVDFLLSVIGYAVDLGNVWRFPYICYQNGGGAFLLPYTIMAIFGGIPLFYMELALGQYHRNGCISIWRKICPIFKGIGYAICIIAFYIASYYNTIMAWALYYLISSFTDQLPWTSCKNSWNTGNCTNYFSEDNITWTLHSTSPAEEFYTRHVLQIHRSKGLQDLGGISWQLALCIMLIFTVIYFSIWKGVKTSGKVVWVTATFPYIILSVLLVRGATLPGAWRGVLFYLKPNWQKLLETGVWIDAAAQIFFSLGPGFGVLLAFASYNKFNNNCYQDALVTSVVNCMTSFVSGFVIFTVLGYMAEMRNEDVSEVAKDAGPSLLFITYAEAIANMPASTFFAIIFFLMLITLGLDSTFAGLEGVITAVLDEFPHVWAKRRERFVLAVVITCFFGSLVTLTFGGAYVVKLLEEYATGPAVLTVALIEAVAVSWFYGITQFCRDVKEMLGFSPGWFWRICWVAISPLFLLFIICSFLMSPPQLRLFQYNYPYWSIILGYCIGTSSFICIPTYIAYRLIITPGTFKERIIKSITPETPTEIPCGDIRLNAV

[4] = Selectivity for dopamine transporter over norepinephrine transporter
[5] = Selectivity for dopamine transporter over serotonin transporter

Sodium-dependent dopamine transporter, sequence (Q01959 whole entry): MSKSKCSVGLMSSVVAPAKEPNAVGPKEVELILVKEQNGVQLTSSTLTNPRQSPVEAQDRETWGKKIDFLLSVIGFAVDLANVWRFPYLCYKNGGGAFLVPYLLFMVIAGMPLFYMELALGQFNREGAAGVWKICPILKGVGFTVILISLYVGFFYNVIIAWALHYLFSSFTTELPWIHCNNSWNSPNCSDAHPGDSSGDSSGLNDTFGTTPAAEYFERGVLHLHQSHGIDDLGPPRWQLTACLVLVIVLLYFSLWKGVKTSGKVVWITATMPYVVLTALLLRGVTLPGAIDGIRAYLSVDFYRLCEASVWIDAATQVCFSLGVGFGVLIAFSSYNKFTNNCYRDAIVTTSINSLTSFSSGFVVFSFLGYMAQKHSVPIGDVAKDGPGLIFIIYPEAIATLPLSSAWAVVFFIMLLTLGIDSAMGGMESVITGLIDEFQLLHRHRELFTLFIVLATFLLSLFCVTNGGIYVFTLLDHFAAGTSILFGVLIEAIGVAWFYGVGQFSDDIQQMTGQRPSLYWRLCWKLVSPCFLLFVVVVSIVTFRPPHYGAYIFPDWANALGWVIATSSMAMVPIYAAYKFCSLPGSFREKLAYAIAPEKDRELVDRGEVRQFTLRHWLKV

For C#C[C@H]1[C@@H](c2ccc(Cl)cc2)C[C@@H]2CC[C@H]1N2C, which IC50 [1] is on record?
Its IC50 is 3.6 nM.

And the Ki [2]?
Its Ki is 75 nM.

And the Ki [3]?
Its Ki is 18 nM.

With Cc1ccc([C@H]2C[C@@H]3CC[C@H]([C@H]2C#Cc2ccccc2)N3C)cc1 as the compound, how does the IC50 [1] read?
Its IC50 is 0.8 nM.

What about the Ki [2] of the same compound?
The Ki was 31 nM.

What about the Ki [3] of the same compound?
The Ki was 730 nM.

Which IC50 [1] does the source give for CN1[C@H]2CC[C@@H]1[C@@H](C#Cc1ccc(N)cc1)[C@@H](c1ccc(Cl)cc1)C2 here?
Its IC50 is 2.2 nM.

What about the Ki [2] of the same compound?
The Ki was 50 nM.

And the Ki [3]?
The Ki was 19 nM.

Which IC50 [1] does the source give for CN1[C@H]2CC[C@@H]1[C@@H](C=C(Br)Br)[C@@H](c1ccc(Cl)cc1)C2 here?
Its IC50 is 0.32 nM.

And the Ki [2]?
The Ki was 3.5 nM.

What about the Ki [3] of the same compound?
Its Ki is 7 nM.

With CN1[C@H]2CC[C@@H]1[C@@H](C#Cc1ccccc1)[C@@H](c1ccc(Cl)cc1)C2 as the compound, how does the IC50 [1] read?
Its IC50 is 0.8 nM.

And the Ki [2]?
Its Ki is 14 nM.

What about the Ki [3] of the same compound?
Its Ki is 81 nM.

Which IC50 [1] does the source give for COC(=O)[C@H]1[C@@H](c2ccccc2)C[C@@H]2CC[C@H]1N2C here?
Its IC50 is 23 nM.

What about the Ki [2] of the same compound?
Its Ki is 556 nM.

What does the source list for CN1[C@H]2CC[C@@H]1[C@@H](c1cn(Cc3ccccc3)nn1)[C@@H](c1ccc(Cl)cc1)C2?
IC50 [1]: 47 nM; Ki [2]: 2560 nM; Ki [3]: 161 nM

Which IC50 [1] does the source give for Cc1ccc([C@H]2C[C@@H]3CC[C@H]([C@H]2C=C(Br)Br)N3C)cc1 here?
Its IC50 is 0.23 nM.

What about the Ki [2] of the same compound?
The Ki was 3.4 nM.

What about the Ki [3] of the same compound?
Its Ki is 39 nM.

With CN1[C@H]2CC[C@@H]1[C@H](C=C(Br)Br)[C@@H](c1ccc(Cl)cc1)C2 as the compound, how does the IC50 [1] read?
The IC50 was 1.4 nM.

And the Ki [2]?
The Ki was 49 nM.

And the Ki [3]?
The Ki was 76 nM.

What does the source list for CN1[C@H]2CC[C@@H]1[C@@H](C#Cc1ccc([N+](=O)[O-])cc1)[C@@H](c1ccc(Cl)cc1)C2?
IC50 [1]: 0.9 nM; Ki [2]: 230 nM; Ki [3]: 620 nM; Selectivity ratio [4]: 256; Selectivity ratio [5]: 689

What does the source list for Cc1ccc([C@H]2C[C@@H]3CC[C@H]([C@@H]2C=C(Br)Br)N3C)cc1?
IC50 [1]: 3.6 nM; Ki [2]: 55 nM; Ki [3]: 252 nM

For C#C[C@H]1[C@@H](c2ccc(C)cc2)C[C@@H]2CC[C@H]1N2C, which IC50 [1] is on record?
The IC50 was 11 nM.

And the Ki [2]?
Its Ki is 150 nM.

And the Ki [3]?
The Ki was 54 nM.

Which IC50 [1] does the source give for CN1[C@H]2CC[C@@H]1[C@@H](c1cn(CCN3CCCCC3)nn1)[C@@H](c1ccc(Cl)cc1)C2 here?
The IC50 was 8 nM.

What about the Ki [2] of the same compound?
The Ki was 430 nM.

And the Ki [3]?
Its Ki is 138 nM.
